{"source": "ChEMBL document CHEMBL4130635", "about": "“2,4-Diaminoquinazolines as Dual Toll-like Receptor (TLR) 7/8 Modulators for the Treatment of Hepatitis B Virus” (J Med Chem, 2018)", "key": {"[1]": {"experiment": "Protein binding in dog plasma fraction at 5 uM after 4.5 hrs LC-MS/MS-based rapid equilibrium dialysis method", "format": "ADME, cell-free, Canis lupus familiaris", "settings": "read-out: PPB (converted)"}, "Plasma": {"system": "Plasma", "experiment": "Proinflammatory activity in C57BL/6J mouse plasma assessed as CXCL-1 levels at 3 mg/kg, po by multiplex assay (reference value: 230 pg/ml)", "format": "functional"}, "Liver": {"system": "Liver", "experiment": "Proinflammatory activity in C57BL/6J mouse liver assessed as CXCL-1 levels at 0.3 mg/kg, po by multiplex assay (reference value: 25 pg/g)", "format": "functional"}, "Cynomolgus monkey [2]": {"system": "Cynomolgus monkey", "experiment": "Proinflammatory activity in cynomolgus monkey plasma assessed as IL-6 levels at 3 mg/kg, po after 24 hrs by Luminex assay (reference value: 80 pg/ml)", "format": "functional, Macaca fascicularis"}, "Cynomolgus monkey [3]": {"system": "Cynomolgus monkey", "experiment": "Induction of G-CSF in cynomolgus monkey plasma at 30 mg/kg, po after 24 hrs by Luminex assay (reference value: 85 pg/ml)", "format": "functional, Macaca fascicularis", "method_in_brief": "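Healthy cynomolgus monkeys given single oral doses of 1, 3, 9 and 30 mg/kg, with a 2-week wash-out planned between doses. Systemic cytokine levels in plasma were sampled at 0.5, 1, 2, 4, 9 and 24 h postdose.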"}, "Cynomolgus monkey [4]": {"system": "Cynomolgus monkey", "experiment": "Induction of ISG response in cynomolgus monkey plasma assessed as upregulation of Oas1b mRNA expression at 1 mg/kg, po after 24 hrs by Fluidigm RT-qPCR analysis (reference value: 1)", "format": "functional, Macaca fascicularis", "method_in_brief": "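Cynomolgus monkeys, single oral doses of 1, 3, 9 and 30 mg/kg with a planned 2-week wash-out between doses. Systemic ISG (ISG15, Mx1, OAS1) mRNA was measured by Fluidigm RT-qPCR at 1, 2, 4, 8 and 24 h postdose.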"}, "[5]": {"target": "TLR7 and TLR8 (Homo sapiens) (UniProt Q9NYK1+Q9NR97)", "experiment": "Agonist activity at TLR7/8 in human PBMCs co-cultured with primary human hepatocytes infected with HBV genotype C for 12 days assessed as increase in GROalpha levels up to 5 uM measured after 42 days"}, "[6]": {"experiment": "Selectivity index, ratio of compound concentration causing induction of AST level in primary human hepatocytes infected with HBV genotype C for 12 days followed by exposure to conditioned supernatant from at 5 uM compound treated PBMCs measured after 42 days to Agonist activity at human TLR7 expressed in HEK293 cells"}}, "note": "Activity calls are given as the source filed them. The calls are words filed in the database; no cut-off is given here."}
{"smiles": "CCC[C@@H](CCO)Nc1nc(N)nc2c(F)cccc12", "values": [{"measurement": "fraction unbound at 4.5 h, 5 µM", "setting": "[1]", "value": 0.59}, {"measurement": "Activity", "setting": "Plasma", "value": ">10000", "unit": "pg/mL"}, {"measurement": "Activity", "setting": "Liver", "value": 7790, "unit": "pg/g"}, {"measurement": "Activity", "setting": "Cynomolgus monkey [2]", "value": 200, "unit": "pg/mL"}, {"measurement": "Activity", "setting": "Cynomolgus monkey [3]", "value": 1135, "unit": "pg/mL"}, {"measurement": "fold change (FC)", "setting": "Cynomolgus monkey [4]", "value": 180}, {"measurement": "Activity", "setting": "[5]", "value": "Active"}, {"measurement": "Ratio", "setting": "[6]", "value": 25}]}
